Measurements of several laboratories.
Lines come from different studies, so protocols differ.
Target: BDNF/NT-3 growth factors receptor (NTRK2, Homo sapiens, UniProt Q16620)

Compound | test | conditions | remaining binding [%]
O=C(NCC1CCOCC1)c1n[nH]cc1NC(=O)c1c(F)cccc1F | binding, competition with immobilised ligand | 1 µM | 100
CC1=C(C#N)C(c2ccc3c(c2)c(NC(=O)c2ccccc2C)nn3C)C(C#N)=C(C)N1 | cell-free assay, competition with immobilised ligand | 1 µM | 72
FC(F)(F)Oc1cccc(-c2cnc3ccc(-c4ccncc4)nn23)c1 | cell-free assay, competition with immobilised ligand | 5 µM | 8.9
CNC(=O)[C@@H]1CC[C@@H](n2c(-c3ccc4cnccc4c3)nc3ccc(C(=O)NCc4cccc(C(N)=O)c4)cc32)C1 | binding, competition with immobilised ligand | 1 µM | 100
COc1ccnn2ncc(-c3ccnc(N(C)C)n3)c12 | binding | 1 µM | 87
COc1cnc(Nc2cccc(S(N)(=O)=O)c2)nc1N1CCN(c2ccccc2)CC1 | binding, competition with immobilised ligand | 1 µM | 75
CC1CCCN1c1nccc(-c2cnn3ncccc23)n1 (stereo not drawn) | binding | 1 µM | 100
CCCCN(CCCC)C(=O)CN1C[C@@H](c2cc(OC)c3c(c2)OCO3)[C@H](C(=O)O)[C@H]1CC(C)(C)CCC | cell-free assay, competition with immobilised ligand | 1 µM | 98.3
O=C(c1ccc(Nc2ncc(Cl)c(-c3cc4ccccc4s3)n2)cc1)N1CCC(N2CCCC2)CC1 | binding, competition with immobilised ligand | 1 µM | 13
CN(C)CC#Cc1ccc(OCCCc2sc(N3CCc4cccc(C(=O)Nc5nc6ccccc6s5)c4C3)nc2C(=O)O)c(F)c1 | cell-free assay, competition with immobilised ligand | 1 µM | 100
C[C@@H]1CCN(c2nccc(-c3cnn4ncccc34)n2)C1 | binding | 1 µM | 72
O=C(c1ccc(Nc2nccc(-c3cc4ccccc4s3)n2)cc1)N1CCC(N2CCCC2)CC1 | binding, competition with immobilised ligand | 1 µM | 59
c1cncc(-c2cccc(Nc3nccc(NC4CCCCC4)n3)c2)c1 | binding, competition with immobilised ligand | 10 µM | 16
N[C@@H]1CCN(c2nccc(-c3cnn4ncccc34)n2)C1 | binding | 1 µM | 100
COc1ncc2cc3ccccc3nc2c1C#N | cell-free assay, competition with immobilised ligand | 5 µM | 98
CCS(=O)(=O)c1cc2cc(C[C@@](O)(CC(C)(C)c3ccc(F)cc3C(N)=O)C(F)(F)F)[nH]c2cn1 | cell-free assay, competition with immobilised ligand | 1 µM | 84
CN(C)c1nccc(-c2cnc3ncccn23)n1 | binding | 1 µM | 65
O=C(NC[C@@H]1[C@H]2CN(C(=O)OCc3cc(C(F)(F)F)cc(C(F)(F)F)c3)C[C@@H]12)c1ccc2[nH]nnc2c1 | cell-free assay, competition with immobilised ligand | 1 µM | 99
F[C@@H]1CCN(c2nccc(-c3cnn4ncccc34)n2)C1 | binding | 1 µM | 100
CC(C)CC(=O)N1CCc2nc(-c3ccc(Br)cc3)nc(N(C)Cc3ccccc3)c2C1 | cell-free assay, competition with immobilised ligand | 0.1 µM | 100
O=C(NCCCN1CCOCC1)c1ccc(Nc2nccc(-c3cc4ccccc4s3)n2)cc1 | binding, competition with immobilised ligand | 1 µM | 69
